Experimental findings from ChEMBL document CHEMBL4393684, “Benzoic acid-derived nitrones: A new class of potential acetylcholinesterase inhibitors and neuroprotective agents” (Eur J Med Chem, 2019) are described below.

Data set [1] concerns the target Acetylcholinesterase (Electrophorus electricus) (UniProt O42275). Nature of the data set: Inhibition of electric eel AChE using acetylthiocholine iodide as substrate at 50 uM incubated for 5 mins followed by substrate addition measured for 5 mins by Ellman's method. In outline: (§1)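 Ellman's colorimetric method. AChE came from Electrophorus electricus and BChE from equine serum. Compounds were tested up to 50 μM, the highest concentration.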
On the technique in general: Ellman's reagent forms a yellow product with free thiols.

The target in data set [2] is Cholinesterase (Equus caballus) (UniProt P81908). Put plainly: Inhibition of equine serum BChE using butyrylthiocholine iodide as substrate at 50 uM incubated for 5 mins followed by substrate addition measured for 5 mins by Ellman's method. In a few lines:
as §1

The test system of data set [3] is SH-SY5Y. Nature of the data set: Cytotoxicity against human SH-SY5Y cells assessed as reduction in cell viability at 1 to 50 uM incubated for 24 hrs by MTT assay. It is filed as cell-based. In a few lines:
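Differentiated human SH-SY5Y neuroblastoma cells were exposed in culture medium to 1, 10 and 50 μM for 24 h. Viability was read as metabolic activity by MTT reduction. Untreated cells served as control, and results are mean % of untreated controls ± SEM (n = 4).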
A general note: Tetrazolium assays rely on reduction of a dye to a coloured formazan, in cell work by metabolically active cells.

The test system of data set [4] is HepG2. Nature of the data set: Cytotoxicity against human HepG2 cells assessed as reduction in cell viability at 1 to 50 uM incubated for 24 hrs by resazurin dye based fluorescence assay. The settings on record: hepg2, 24 h. In a few lines:
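HepG2 hepatocellular carcinoma cells were exposed in culture medium to 1, 10 and 50 μM. Viability was measured as metabolic activity by resazurin reduction. Results are mean % of untreated control cells ± SEM (n = 4).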
Background: The colour change of resazurin is a common sign of viable cells or microbes.

The target of data set [5] is Acetylcholinesterase (Electrophorus electricus) (UniProt O42275). Nature of the data set: Noncompetitive inhibition of electric eel AChE assessed as effect on Km of substrate at 5 to 20 uM using acetylthiocholine iodide as substrate incubated for 5 mins followed by substrate addition measured for 5 mins by double reciprocal Lineweaver-Burk plot analysis.
The target is the same in data set [6]. Put plainly: Noncompetitive inhibition of electric eel AChE assessed as decrease in Vmax for substrate at 5 to 20 uM using acetylthiocholine iodide as substrate incubated for 5 mins followed by substrate addition measured for 5 mins by double reciprocal Lineweaver-Burk plot analysis.
Data set [7] has as its target Acetylcholinesterase (Electrophorus electricus, UniProt O42275). Put plainly: Inhibition of electric eel AChE assessed as inhibition constant using acetylthiocholine iodide as substrate pretreated for 5 mins followed by substrate addition measured for 5 mins by Dixon plot analysis.
Data set [8] relates to SH-SY5Y. Nature of the data set: Neuroprotective activity against DOX-induced oxidative stress in human SH-SY5Y cells assessed as metabolic stability at 10 to 100 uM incubated for 24 hrs by resazurin dye based fluorescence assay relative to control. It is filed as functional. In a few lines: (§2)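 Differentiated SH-SY5Y cells were given test compounds at 10, 50 and 100 μM. Two protocols were used: 24 h compound pre-incubation then stressor, or stressor first then 24 h compound. Stressors were H2O2 1 mM, t-BHP 200 μM, ROT/AA 1 μM or DOX 1 μM, each for 4 h. Resazurin reduction was read as % of untreated control, four independent experiments, one-way ANOVA.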

Data set [9] has as its system SH-SY5Y. Put plainly: Neuroprotective activity against ROT/AA-induced oxidative stress in human SH-SY5Y cells assessed as metabolic stability at 10 to 100 uM incubated for 24 hrs by resazurin dye based fluorescence assay relative to control. It is filed as functional. In a few lines: as §2
The subject of data set [10] is SH-SY5Y. Nature of the data set: Neuroprotective activity against t-BHP-induced oxidative stress in human SH-SY5Y cells assessed as metabolic stability at 10 to 100 uM incubated for 24 hrs by resazurin dye based fluorescence assay relative to control. The class given is functional. In a few lines:
as §2

The test system of data set [11] is SH-SY5Y. Nature of the data set: Neuroprotective activity against H2O2-induced oxidative stress in human SH-SY5Y cells assessed as metabolic stability at 10 to 100 uM incubated for 24 hrs by resazurin dye based fluorescence assay relative to control. The class given is functional. In outline: as §2
Data set [12] deals with SH-SY5Y. Nature of the data set: Neuroprotective activity against t-BHP-induced oxidative stress in human SH-SY5Y cells assessed as metabolic stability incubated for 24 hrs by resazurin dye based fluorescence assay relative to control. The class given is functional, cell-based. In a few lines: as §2
Data set [13] concerns the target Acetylcholinesterase (Electrophorus electricus) (UniProt O42275). Put plainly: Mixed inhibition of electric eel AChE assessed as decrease in Vmax of substrate at 7.5 to 30 uM using acetylthiocholine iodide as substrate incubated for 5 mins followed by substrate addition measured for 5 mins by double reciprocal Lineweaver-Burk plot analysis.
The target is the same in data set [14]. Put plainly: Mixed inhibition of electric eel AChE assessed as decrease in Km of substrate at 7.5 to 30 uM using acetylthiocholine iodide as substrate incubated for 5 mins followed by substrate addition measured for 5 mins by double reciprocal Lineweaver-Burk plot analysis.

pKi: −log10 of the molar value. Calls of active or inactive are those of the source. No cut-off for these calls is given here.

Sequence of Cholinesterase (Equus caballus) (P81908 whole entry): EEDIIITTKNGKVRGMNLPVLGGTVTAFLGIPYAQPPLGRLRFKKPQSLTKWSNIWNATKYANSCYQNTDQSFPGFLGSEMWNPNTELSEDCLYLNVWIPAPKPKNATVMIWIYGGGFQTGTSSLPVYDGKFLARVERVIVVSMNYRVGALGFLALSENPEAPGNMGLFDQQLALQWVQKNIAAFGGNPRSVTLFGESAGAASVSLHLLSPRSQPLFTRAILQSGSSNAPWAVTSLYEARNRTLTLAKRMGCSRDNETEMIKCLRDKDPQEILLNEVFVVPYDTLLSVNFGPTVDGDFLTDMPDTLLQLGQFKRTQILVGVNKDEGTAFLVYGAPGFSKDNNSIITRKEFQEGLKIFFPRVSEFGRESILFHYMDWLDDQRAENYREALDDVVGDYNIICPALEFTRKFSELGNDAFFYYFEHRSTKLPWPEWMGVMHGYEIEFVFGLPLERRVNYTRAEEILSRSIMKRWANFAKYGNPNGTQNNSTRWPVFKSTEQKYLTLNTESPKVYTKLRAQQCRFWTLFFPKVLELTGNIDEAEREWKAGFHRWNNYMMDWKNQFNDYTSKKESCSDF
Sequence of Acetylcholinesterase (Electrophorus electricus) (O42275 24-633 limits assumed): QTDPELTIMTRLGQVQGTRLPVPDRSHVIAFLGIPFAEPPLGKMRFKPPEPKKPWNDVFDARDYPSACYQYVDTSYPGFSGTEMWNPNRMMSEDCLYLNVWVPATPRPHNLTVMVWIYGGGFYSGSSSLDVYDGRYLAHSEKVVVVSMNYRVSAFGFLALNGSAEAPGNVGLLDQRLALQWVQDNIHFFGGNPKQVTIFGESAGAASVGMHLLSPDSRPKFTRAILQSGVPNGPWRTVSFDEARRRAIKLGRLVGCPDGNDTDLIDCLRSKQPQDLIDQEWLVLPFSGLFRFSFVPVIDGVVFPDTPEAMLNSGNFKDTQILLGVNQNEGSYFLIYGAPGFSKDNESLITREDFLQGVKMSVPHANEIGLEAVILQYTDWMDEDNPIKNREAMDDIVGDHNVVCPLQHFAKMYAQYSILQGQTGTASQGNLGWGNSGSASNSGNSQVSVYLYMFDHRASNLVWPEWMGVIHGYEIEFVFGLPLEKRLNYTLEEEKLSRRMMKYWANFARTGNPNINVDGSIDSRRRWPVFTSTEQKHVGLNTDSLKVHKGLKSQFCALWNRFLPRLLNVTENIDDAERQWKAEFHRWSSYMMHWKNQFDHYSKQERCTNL
Sequence of Acetylcholinesterase (O42275 whole entry): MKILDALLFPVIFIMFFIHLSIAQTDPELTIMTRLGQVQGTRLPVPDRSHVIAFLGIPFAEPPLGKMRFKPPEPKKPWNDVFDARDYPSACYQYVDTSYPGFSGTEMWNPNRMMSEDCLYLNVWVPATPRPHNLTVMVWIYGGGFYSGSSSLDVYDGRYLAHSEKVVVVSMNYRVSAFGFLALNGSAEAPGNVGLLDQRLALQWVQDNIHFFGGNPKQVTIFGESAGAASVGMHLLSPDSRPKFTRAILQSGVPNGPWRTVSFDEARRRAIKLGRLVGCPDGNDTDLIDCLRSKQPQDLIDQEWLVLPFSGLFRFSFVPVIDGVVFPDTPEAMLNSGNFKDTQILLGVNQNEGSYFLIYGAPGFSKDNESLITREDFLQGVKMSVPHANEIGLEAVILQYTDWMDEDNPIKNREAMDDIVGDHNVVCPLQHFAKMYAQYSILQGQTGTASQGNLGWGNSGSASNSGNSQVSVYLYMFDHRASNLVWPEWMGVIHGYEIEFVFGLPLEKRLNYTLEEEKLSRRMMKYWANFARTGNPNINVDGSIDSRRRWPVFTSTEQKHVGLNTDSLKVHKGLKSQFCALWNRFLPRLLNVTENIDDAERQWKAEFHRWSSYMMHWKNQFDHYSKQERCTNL

With `COc1ccc(C(=O)NCCCCC/C=[N+](\[O-])Cc2ccccc2)cc1`, the inhibition result in data set [1] and in [2] was “inactive” each time. Besides, the Activity entry in data set [3] and in [4] was “Non-Toxic” each time.
In the case of `COc1cc(C(=O)NCCCCC/C=[N+](\[O-])C2CCCCC2)cc(OC)c1OC`, the inhibition result in data set [1] and in data set [2] was “inactive” in each case. Moreover, the Activity result in data set [3] and in [4] was “Non-Toxic” in each case.
Regarding `COc1ccc(C(=O)NCCCCC/C=[N+](\[O-])C(C)(C)C)cc1`, the inhibition result in data set [2] is “inactive”. The Activity entry in data set [3] and in data set [4] was “Non-Toxic” each time.
With `COc1cc(C(=O)NCCCCC/C=[N+](\[O-])Cc2ccccc2)cc(OC)c1OC`, the inhibition result in data set [1] and in data set [2] was “inactive” in each case. Moreover, the Activity entry in data set [3] and in data set [4] was “Non-Toxic” each time.
Take `COc1cccc(C(=O)NCCCCC/C=[N+](\[O-])C(C)(C)C)c1`: in data set [2], the inhibition result was “inactive”. In addition, the Activity entry in [3] and in [4] was “Non-Toxic” in each case.
Turning to `O=C(NCCCCC/C=[N+](\[O-])C1CCCCC1)c1ccccc1`, the inhibition result in data set [1] and in [2] was “inactive” throughout. In addition, the Activity entry in [3] and in data set [4] was “Non-Toxic” each time.
In the case of `COc1cccc(C(=O)NCCCCC/C=[N+](\[O-])C2CCCCC2)c1`, the inhibition entry in data set [1] and in data set [2] was “inactive” throughout. Besides, the Activity entry in [3] and in data set [4] was “Non-Toxic” each time.
Take `COc1ccc(C(=O)NCCCCC/C=[N+](\[O-])C2CCCCC2)cc1OC`: the inhibition result in data set [1] and in data set [2] was “inactive” each time. For the same compound, the Activity result in data set [3] and in [4] was “Non-Toxic” in each case.
`COc1ccc(C(=O)NCCCCCCCCC/C=[N+](\[O-])C(C)(C)C)cc1OC`: the inhibition result in data set [2] was “inactive”. In addition, the Activity result in data set [3] and in [4] was “Non-Toxic” each time.
For the compound `COc1ccc(C(=O)NCCCCC/C=[N+](\[O-])Cc2ccccc2)cc1OC`, the inhibition result in data set [1] and in [2] was “inactive” each time. In addition, the Activity entry in data set [3] and in [4] was “Non-Toxic” each time.
Regarding `COc1cccc(C(=O)NCCCCC/C=[N+](\[O-])Cc2ccccc2)c1`, the inhibition entry in data set [1] and in data set [2] was “inactive” throughout. Further, the Activity result in data set [3] and in data set [4] was “Non-Toxic” in each case.
For `COc1cc(C(=O)NCCCCCCC/C=[N+](\[O-])C(C)(C)C)cc(OC)c1OC`, the inhibition entry in [2] is “inactive”. Moreover, the Activity entry in data set [3] and in [4] was “Non-Toxic” throughout.
`COc1ccc(C(=O)NCCCCC/C=[N+](\[O-])C2CCCCC2)cc1`: the inhibition entry in data set [1] and in [2] was “inactive” each time. Besides, the Activity entry in data set [3] and in [4] was “Non-Toxic” in each case.
Regarding `COc1ccc(C(=O)NCCCCC/C=[N+](\[O-])C(C)(C)C)cc1OC`, the inhibition entry in data set [5] and in [6] was “Active” throughout. For the same compound, the inhibition entry in data set [2] is “inactive”. Moreover, the pKi in data set [7] is 5.28. Also, the Activity was 107 to 122% in data set [3]; 32.9% in data set [8]; “Non-Toxic” in data set [4]; 20.7% in data set [9]; 44.3% in [10]; 50.3% in [11]. Further, the Activity entry in data set [12] is “Dose-dependent effect”.
For `COc1ccc(C(=O)NCCCCCCC/C=[N+](\[O-])C(C)(C)C)cc1OC`, the inhibition entry in data set [2] is “inactive”. The Activity result in [3] and in data set [4] was “Non-Toxic” in each case.
Take `CC(C)(C)/[N+]([O-])=C/CCCCCNC(=O)c1ccccc1`: the inhibition result in [1] and in [2] was “inactive” throughout. Also, the Activity entry in data set [3] and in data set [4] was “Non-Toxic” in each case.
Regarding `COc1cc(C(=O)NCCCCCCCCC/C=[N+](\[O-])C(C)(C)C)cc(OC)c1OC`, the inhibition result in data set [2] is “inactive”. The Activity entry in data set [3] and in data set [4] was “Non-Toxic” each time.
Turning to `O=C(NCCCCC/C=[N+](\[O-])Cc1ccccc1)c1ccccc1`, the inhibition result in [1] and in data set [2] was “inactive” in each case. In addition, the Activity result in data set [3] and in data set [4] was “Non-Toxic” each time.
In the case of `COc1cc(C(=O)NCCCCC/C=[N+](\[O-])C(C)(C)C)cc(OC)c1OC`, the inhibition entry in [13] and in data set [14] was “Active” throughout. In addition, the inhibition entry in data set [2] was “inactive”. Moreover, the Activity was 107 to 122% in data set [3] and “Non-Toxic” in data set [4]. For the same compound, the outcome in data set [8], in data set [9], in data set [10] and in data set [11] was inactive.

In general, pKi refers to the Ki on a negative log10 scale, so that one unit is a factor of ten.
